High-throughput results (PubChem)
A3A deaminase: blocks human APOBEC3A ssDNA deamination | P31941 | 0.41% of 330,000 active | recombinant A3A, FAM/TAMRA ssDNA deamination fluorescence | inhibition, % at 20 µM | AID 493011;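 active = at least 40% inhibition at 20 µM here, with at most 30% in a related deaminase screen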;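 note: plate controls were A3A with DMSO for no effect and wells lacking A3A enzyme for full effect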
Target sequence (P31941 whole entry, looked up): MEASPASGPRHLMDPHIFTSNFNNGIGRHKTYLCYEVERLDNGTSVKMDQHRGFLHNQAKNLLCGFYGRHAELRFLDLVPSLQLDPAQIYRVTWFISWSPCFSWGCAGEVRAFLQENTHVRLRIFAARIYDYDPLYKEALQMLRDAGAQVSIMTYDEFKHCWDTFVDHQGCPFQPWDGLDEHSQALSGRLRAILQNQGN
HCV NS3 hel inh: HCV NS3 helicase inhibition; NS3 helicase DNA unwinding, Cy5 molecular beacon fluorescence; inhibition, % at 10.9 µM; 0.56% of 290,000 active; AID 1800;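 active = inhibition above the mean of all tested compounds plus 3 SD, set per campaign, cut at about 35% in these data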;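 note: 0% = DMSO wells and 100% = thioflavine S control wells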
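Test system: hepatitis C virus NS3 helicase domain fragment enzyme. Also added: annealed dual-labelled DNA beacon duplex, ATP-started. Timing: 60 min unwinding reaction at 25 °C after ATP addition. Technique: Cy5 fluorescence. Measure: % inhibition of unwinding.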
ABHD5-PLIN5 inh: blocks binding of human ABHD5 to perilipin-5; Q00G26+Q8WTS1; Split G. princeps luciferase complementation, luminescence, 4 h; inhibition, % at 4 µM; 0.78% of 360,000 active; AID 602281;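 active = inhibition above the mean inhibition across every tested compound plus 3 SD, cut at about 22% in these data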;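 note: 0% = DMSO only wells and the 100% control is not disclosed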
HCV core dimer: blocks dimerization of HCV core protein | TR-FRET GST/Flag-core106 dimerization, 1536-well | inhibition, % at 5 µM | 0.33% of 300,000 active | AID 1899;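 active = inhibition above the mean of all tested compounds plus 3 SD, set per screening campaign, cut at about 45% in these data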
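Material: Tagged HCV core106 pair (GST and Flag) | Amount: GST-core106 13.5 nM, Flag-core106 17 nM | Medium: KF-containing HEPES buffer, pH 7.45, DTT, CHAPS, BSA | Reagent: Eu donor and XL665 acceptor anti-tag antibodies | Schedule: 4 h at 22.5 °C | Technique: Time-resolved FRET, ex 340 nm, em 617 and 671 nm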
PRMT1 inh: inhibitors of human PRMT1; inhibition, % at 2.79 µM; AID 652257; recombinant PRMT1, activity-based probe fluorescence polarization; 1.3% of 370,000 active; Q99873;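 active = inhibition above about 21% made by adding two undisclosed values, limit read from the data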
APOBEC3G inh: APOBEC3G (human) deaminase inhibition; Q9HC16; inhibition, % at 20 µM; recombinant A3G, ssDNA deamination FAM/TAMRA fluorescence; 0.28% of 330,000 active;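 active = inhibition of at least 40% at 20 µM, with no more than 30% in the related APOBEC3A deaminase screen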;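 note: plate controls were DMSO wells with A3G for no effect and wells lacking A3G enzyme for full effect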
ABHD5 PLIN5 conf: ABHD5-PLIN5 interaction inhibition, confirmed. shares compounds with ABHD5-PLIN5 inh. biochemical ABHD5-PLIN5 interaction, luminescence. inhibition, % at 4 µM. 67% of 2,200 active. AID 651612; in the data active = inhibition above about 23%;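 note: 0% = DMSO vehicle wells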
HNF4 counter: counter-screen for ABHD5-PLIN5 inhibitors: HNF4 split-luciferase; shares compounds with ABHD5-PLIN5 inh; HNF4 dimerization, luminescence, biochemical; inhibition, % at 4 µM; 77% of 2,200 active; AID 651674;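 active = mean inhibition across replicate wells exceeding the computed hit threshold, cut at about 13% in these data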;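 note: light from luciferase halves that rejoin when HNF4 fusion proteins dimerize; 0% = DMSO only wells and the 100% control is not given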
Target sequence (P41235 whole entry, looked up, the tested form may be a part): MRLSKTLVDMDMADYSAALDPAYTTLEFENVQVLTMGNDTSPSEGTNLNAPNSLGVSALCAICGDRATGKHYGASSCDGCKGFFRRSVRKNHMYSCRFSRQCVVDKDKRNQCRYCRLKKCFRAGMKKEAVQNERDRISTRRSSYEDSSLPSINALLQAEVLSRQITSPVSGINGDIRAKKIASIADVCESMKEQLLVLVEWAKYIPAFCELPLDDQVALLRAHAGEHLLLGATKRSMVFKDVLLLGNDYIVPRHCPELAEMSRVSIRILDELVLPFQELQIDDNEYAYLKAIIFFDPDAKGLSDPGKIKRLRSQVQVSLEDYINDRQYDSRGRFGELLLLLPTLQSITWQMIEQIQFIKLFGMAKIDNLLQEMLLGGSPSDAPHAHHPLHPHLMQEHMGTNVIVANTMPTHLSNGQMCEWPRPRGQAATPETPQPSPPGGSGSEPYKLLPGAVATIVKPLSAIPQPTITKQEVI
The depositor's hits bear a star; x = no result shown. An excerpt weighted towards active compounds, which were near 2.9% of everything screened.

SMILES | A3A deaminase | HCV NS3 hel inh | ABHD5-PLIN5 inh | HCV core dimer | PRMT1 inh | APOBEC3G inh | ABHD5 PLIN5 conf | HNF4 counter
O=c1c2ccccc2[se]n1-c1ccccc1 | 43 | -1 | 81* | -25 | 95* | 91 | 88* | 110*
COc1cc(/C=C/[N+](=O)[O-])ccc1OC(=O)c1cccnc1 | -6 | 2 | 27* | x | 5 | -1 | 83* | 101*
CN(C)CC(C(=O)Cc1ccccc1)c1ccccc1 (stereo not drawn) | x | x | 37* | x | 12 | x | 16 | 92*
CCOC(=O)Cn1cc(C=C2C(=O)N(C)C(=O)N(C)C2=O)c2ccccc21 | -5 | 14 | 29* | 10 | 16 | -12 | 8 | 11
O=C(O)Cn1cc(/C=C2\C(=O)NC(=O)N(c3ccc(Cl)cc3)C2=O)c2ccccc21 | -1 | 29 | 36* | 16 | 1 | -4 | 33* | 32*
Nc1c(C(=O)NCc2ccco2)c2nc3ccccc3nc2n1CCN1CCCCC1 | 7 | -1 | 24* | 10 | 3 | 10 | 12 | 8
O=C1NC(=O)C(=Cc2ccc(Sc3ccccc3)o2)C(=O)N1 | 0 | 9 | 23* | 6 | 19 | 8 | 96* | 103*
O=C1NC(=O)N(c2ccc3c(c2)OCO3)C(=O)/C1=C/c1ccsc1 | -3 | 8 | 30* | 1 | 13 | -10 | 66* | 55*
CN1C(=O)C(=Cc2ccc(Sc3ccccc3)o2)C(=O)N(C)C1=O | -1 | -5 | 10 | -5 | 10 | -2 | x | x
O=C1NC(=O)N(c2ccccc2F)C(=O)/C1=C/c1ccc(Oc2ccc([N+](=O)[O-])cn2)cc1 | 0 | 8 | 24* | 7 | 1 | -5 | 69* | 47*
COc1cc(/C=C2\C(=O)NC(=O)N(c3ccccc3)C2=O)cc(OC)c1O | 0 | -6 | 34* | -1 | 8 | -6 | 17 | 22*
C=CCn1cc(C=C2C(=O)NC(=O)NC2=O)c2ccccc21 | -4 | 20 | 16 | -2 | 7 | -9 | x | x
Nc1c(C(=O)NCC2CCCO2)c2nc3ccccc3nc2n1Cc1ccco1 (stereo not drawn) | -2 | 32 | 26* | 4 | 14 | -3 | 53* | 45*
O=C(NC1CN2CCC1CC2)c1cc(Cl)c([N+](=O)[O-])c2nc[nH]c12 (stereo not drawn) | -3 | -8 | 1 | -4 | 4 | -4 | x | x
CN1C(=O)C(=Cc2cn(CC(=O)N3CCCCC3)c3ccccc23)C(=O)N(C)C1=O | 0 | -6 | 18 | 2 | x | -4 | x | x
Cc1csc(=N)n1Cc1ccccc1 | -2 | 8 | 3 | -6 | -4 | 2 | x | x
COc1ccc(Cn2c(N)c(C(=O)NCc3ccco3)c3nc4ccccc4nc32)cc1OC | -3 | 19 | 5 | 30 | 7 | -4 | x | x
COc1cc2c(cc1/C=C/[N+](=O)[O-])OCO2 | x | 8 | 66* | x | 11 | x | 96* | 101*
O=C1NCN(c2ccccc2)C12CCN(C(c1ccnc3ccccc13)c1nnnn1-c1ccc3c(c1)OCCO3)CC2 (stereo not drawn) | x | x | 8 | x | -2 | x | x | x
Cc1nc2cc(OC(=O)N(C)Cc3cccc(-c4ccncc4)c3)ccc2s1 | x | x | 14 | x | x | x | x | x
COc1cc(/C=C2\C(=O)NC(=O)N(c3ccccc3)C2=O)c([N+](=O)[O-])cc1OC | x | 1 | 10 | x | 4 | x | x | x
COc1cc(/C=N/n2cnnc2)ccc1OC(=O)N(C)C | -6 | -3 | -8 | 2 | -2 | -7 | x | x
CC(=O)OC(C)(C)/C=C/C(=O)[C@](C)(O)C1[C@H](O)C[C@@]2(C)C3CC=C4C(C[C@H](O)C(=O)C4(C)C)[C@]3(C)C(=O)C[C@]12C (stereo partly drawn) | -5 | x | 10 | x | x | -9 | x | x
CN(C)c1cccc2c(C#N)ccc(N(C)C)c12 | 0 | -6 | -6 | -6 | 1 | 5 | x | x
CCc1ccc(N2C(=O)NC(=O)/C(=C/c3ccsc3)C2=O)cc1 | 3 | 22 | x | -3 | x | 2 | x | x
SMILES | A3A deaminase | HCV NS3 hel inh | ABHD5-PLIN5 inh | HCV core dimer | PRMT1 inh | APOBEC3G inh | ABHD5 PLIN5 conf | HNF4 counter
Cn1cc(/C=C2\C(=O)NC(=O)N(c3ccccc3)C2=O)c2ccccc21 | -6 | 19 | 29* | 6 | 6 | -7 | 14 | 15*
CCn1c(O)c(C(c2ccccn2)c2c(O)n(CC)c(=S)[nH]c2=O)c(=O)[nH]c1=S | -6 | 8 | -7 | -16 | 7 | 10 | x | x
O=C1NC(=O)N(c2ccc3c(c2)OCO3)C(=O)/C1=C/c1cccs1 | 8 | 8 | 29* | -4 | 4 | 26 | 82* | 87*
COc1ccc(OC)c(-n2c(O)c(/C=C3\C=Nc4ccccc43)c(=O)[nH]c2=O)c1 | -3 | 13 | 22 | 2 | 1 | -7 | x | x
Cc1cc(/C=C2/C(=O)NC(=O)N(c3ccccc3)C2=O)c(C)n1-c1ccc(F)cc1 | -2 | 10 | 6 | 11 | 5 | -4 | x | x
COc1cccc(CNCCc2cccc(F)c2)c1OC | -6 | -3 | 2 | -5 | 6 | -9 | x | x
Cc1ccc(N2C(=O)CC(=O)NC2=O)c(C)c1 | -6 | 24 | 17 | -1 | 0 | -8 | x | x
CC(C)(O)/C=C/C(=O)C(C)(O)C1C(O)CC2(C)C3CC=C4C(C=C(O)C(=O)C4(C)C)C3(C)C(=O)CC12C (stereo not drawn) | x | x | 42* | x | -6 | x | 68* | 50*
CCCCCCCSc1cc(OC)c(CCN(C)C)cc1OC | 1 | -88 | 28* | -28 | -3 | -6 | 17 | 1
CC(C)[C@]12CC(=O)[C@H](C)[C@H]1C2 | 2 | x | 8 | x | -3 | -4 | x | x
O=C1NC(=O)C(=Cc2ccc(-c3ccc(F)cc3O)o2)C(=O)N1 | 3 | 21 | 25* | -6 | 4 | 9 | 73* | 86*
O=C(O)Cn1cc(C=C2C(=O)NC(=O)NC2=O)c2ccccc21 | -3 | 15 | 32* | 15 | 12 | -11 | 12 | 12
COc1ccc(C(=O)C2CCCN(Cc3ccc(F)cc3F)C2)cc1F (stereo not drawn) | 2 | -9 | 3 | x | -2 | -4 | x | x
O=C1NC(=O)C(=Cc2ccc(OCCOc3ccc([N+](=O)[O-])cc3)cc2)C(=O)N1 | 3 | 5 | -6 | -3 | 17 | 12 | x | x
COC(=O)C1(F)C(=O)NC(=O)NC1O (stereo not drawn) | x | x | 5 | x | 5 | x | x | x
COc1ccc(OC)c(N2C(=O)CC(=O)NC2=O)c1 | -1 | 7 | 30* | 2 | 0 | -1 | 5 | 21*
